Key:
[1] = Conversion rate by hydrolysis of compound […] after 2 hr at a pH of 1.0; type: ADME, cell-free; conditions: pH 1; read-out: Conversion rate
Procedure, shortened: (§1)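 Prodrug from a 10 mM DMSO stock, diluted to 4 μM final in 0.4 N HClO4 and held at room temperature. Aliquots were taken at intervals. Free 1 was measured by RIA: p-benzoquinone derivatization for 30 min, then rabbit antiserum and 125I tracer. Hydrolysis % is the measured 1 as a percent of the level for complete hydrolysis.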

[2] = Conversion rate by hydrolysis of compound in plasma after 6 hr.; type: ADME, cell-free; conditions: read-out: Conversion rate
Procedure, shortened: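 Male Swiss mice (20–25 g) were given 24 μmol/kg prodrug orally in 1% methyl cellulose and decapitated at 0.5, 1, 3 or 6 h. Plasma HClO4 extracts were assayed by RIA for free 1, with total 1 measured after heating at 95 °C for 30 min. Value is AUCplasma(1)/[AUCplasma(1)+AUCplasma(prodrug)].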

[3] = Conversion rate by hydrolysis of compound in plasma after 4 hr at a pH of 7.4; type: ADME, cell-free; conditions: pH 7.4, read-out: Conversion rate
[4] = Concentration of compound in Central nervous system; Not detectable; type: ADME, tissue-based
[5] = Conversion rate by hydrolysis of compound […] after 2 hr at a pH of 1.0; Not detectable; type: ADME, cell-free; conditions: pH 1, 2 h; procedure, shortened: as §1
[6] = Conversion rate by hydrolysis of compound in plasma after 4 hr at a pH of 7.4; Not detectable; type: ADME, cell-free; conditions: pH 7.4, 4 h
[7] = Plasma concentration (AUC) was determined; Not detectable; type: ADME, cell-free
[8] = Conversion rate by hydrolysis of compound in plasma after 6 h; Not detectable; type: ADME, cell-free

Row | metabolised at 2 h [1] [%] | metabolised at 6 h [2] [%] | metabolised at 4 h [3] [%] | concentration in CNS [4] | Conversion rate [5] | Conversion rate [6] | Structure (SMILES) | AUC [7] | Conversion rate [8]
1 | 20.1 | 26 | – | – | – | – | C[C@H](Cc1c[nH]cn1)/N=C(\c1ccc(F)cc1)c1ccccc1O | – | –
2 | 63.8 | 45 | 33.8 | – | – | – | C[C@H](Cc1c[nH]cn1)/N=C(\c1ccc(F)cc1)c1cc(F)ccc1O | – | –
3 | 11.9 | 29 | – | Not detectable | – | – | Cc1ccc(O)c(/C(=N/[C@H](C)Cc2c[nH]cn2)c2ccccc2)c1 | – | –
4 | 46.9 | 33 | 23.2 | Not detectable | – | – | C[C@H](Cc1c[nH]cn1)/N=C(\c1ccccc1)c1cc(Cl)ccc1O | – | –
5 | 5.6 | 41 | 2.8 | Not detectable | – | – | Cc1cc(O)c(/C(=N/[C@H](C)Cc2c[nH]cn2)c2ccccc2)cc1Cl | – | –
6 | 14.1 | 14 | – | Not detectable | – | – | C[C@H](Cc1c[nH]cn1)/N=C(\c1ccccc1)c1ccccc1O | – | –
7 | 79.3 | 28 | 19.6 | – | – | – | C[C@H](Cc1c[nH]cn1)/N=C(\c1ccccc1)c1cc(F)cc(Cl)c1O | – | –
8 | 0.2 | 11 | 1.3 | Not detectable | – | – | C[C@H](Cc1c[nH]cn1)/N=C(/c1cc(F)ccc1O)c1cccc2ccccc12 | – | –
9 | – | – | – | Not detectable | Not detectable | Not detectable | C[C@H](Cc1c[nH]cn1)N=C(c1ccccc1O)c1ccccc1O | – | –
10 | 62.7 | 58 | 16.2 | – | – | – | C[C@H](Cc1c[nH]cn1)/N=C(\c1ccc(Cl)cc1)c1cc(Cl)ccc1O | – | –
11 | 67.1 | 40 | 26 | – | – | – | C[C@H](Cc1c[nH]cn1)/N=C(\c1ccc(F)cc1)c1cc(Cl)ccc1O | – | –
12 | 18.3 | 28 | – | – | – | – | C[C@H](Cc1c[nH]cn1)/N=C(\c1ccc(Cl)cc1)c1ccccc1O | – | –
13 | 62 | 42 | 15.2 | – | – | – | C[C@H](Cc1c[nH]cn1)/N=C(\c1ccc(Cl)cc1)c1cc(F)ccc1O | – | –
14 | 34.6 | 31 | 16.6 | – | – | – | C[C@H](Cc1c[nH]cn1)/N=C(\c1ccccc1)c1cc(Br)ccc1O | – | –
15 | 30 | 24 | 15.4 | – | – | – | C[C@H](Cc1c[nH]cn1)/N=C(\c1ccccc1)c1cc(F)ccc1O | – | –
16 | 3 | – | 6 | Not detectable | – | – | COc1ccc(/C(=N/[C@H](C)Cc2c[nH]cn2)c2ccccc2)c(O)c1 | Not detectable | –

Row | Structure (SMILES) | metabolised at 2 h [1] [%] | metabolised at 6 h [2] [%] | metabolised at 4 h [3] [%] | concentration in CNS [4] | Conversion rate [5] | Conversion rate [6] | AUC [7] | Conversion rate [8]
17 | C[C@@H]1Cc2[nH]cnc2C(c2ccccc2O)N1 (some centres undefined) | 0.2 | – | – | Not detectable | – | – | Not detectable | Not detectable
